Compound activity from PubChem BioAssay.
DNMT1 block: inhibitors of human DNMT1 | P26358 | DNMT1 molecular beacon, Hinp1I cleavage, fluorescence | inhibition (reported as % activation of signal), % at 10 µM | 360,000 compounds, 0.83% hits | AID 588458; in the data active means inhibition above about 50%
Target sequence (P26358 504-1616 limits assumed): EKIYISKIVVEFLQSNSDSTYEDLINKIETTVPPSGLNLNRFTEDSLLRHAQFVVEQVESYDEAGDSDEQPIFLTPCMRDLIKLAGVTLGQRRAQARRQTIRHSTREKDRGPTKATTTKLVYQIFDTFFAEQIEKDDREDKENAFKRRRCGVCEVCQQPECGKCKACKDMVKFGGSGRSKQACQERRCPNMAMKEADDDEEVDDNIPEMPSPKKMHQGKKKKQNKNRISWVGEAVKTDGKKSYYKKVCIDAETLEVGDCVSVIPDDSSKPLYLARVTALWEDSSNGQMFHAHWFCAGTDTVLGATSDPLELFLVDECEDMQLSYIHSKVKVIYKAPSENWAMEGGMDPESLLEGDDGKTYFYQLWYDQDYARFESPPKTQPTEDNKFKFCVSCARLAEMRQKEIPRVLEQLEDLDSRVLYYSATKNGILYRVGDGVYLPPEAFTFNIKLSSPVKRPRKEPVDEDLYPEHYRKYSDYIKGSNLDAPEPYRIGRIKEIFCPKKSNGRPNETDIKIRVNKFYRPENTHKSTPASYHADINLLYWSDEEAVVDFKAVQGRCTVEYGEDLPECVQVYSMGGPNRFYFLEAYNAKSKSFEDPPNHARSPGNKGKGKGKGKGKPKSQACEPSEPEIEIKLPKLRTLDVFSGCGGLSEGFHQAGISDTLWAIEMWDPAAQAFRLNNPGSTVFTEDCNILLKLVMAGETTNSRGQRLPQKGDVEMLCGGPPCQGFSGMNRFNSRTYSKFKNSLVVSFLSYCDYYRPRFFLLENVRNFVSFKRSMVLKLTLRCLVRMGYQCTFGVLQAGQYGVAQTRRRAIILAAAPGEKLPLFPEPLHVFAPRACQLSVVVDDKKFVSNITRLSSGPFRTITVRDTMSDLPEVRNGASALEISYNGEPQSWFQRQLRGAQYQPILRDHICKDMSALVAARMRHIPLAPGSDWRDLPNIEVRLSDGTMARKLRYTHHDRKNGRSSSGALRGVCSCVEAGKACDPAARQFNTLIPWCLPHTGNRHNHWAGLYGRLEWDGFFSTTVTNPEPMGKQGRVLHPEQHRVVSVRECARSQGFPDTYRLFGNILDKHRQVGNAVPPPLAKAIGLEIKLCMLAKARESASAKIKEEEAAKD
STEP block: inhibitors of human striatal-enriched phosphatase STEP; P54829; recombinant STEP, OMFP fluorogenic substrate, fluorescence; inhibition, % at 20 µM; 360,000 compounds, 0.25% hits; AID 588621;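 active means inhibition at 20 µM, scaled per plate between control wells, above about 37%, limit read from the data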;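 further: 0% = DMSO with enzyme and substrate and 100% = substrate only without enzyme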
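Assay system: isolated STEP enzyme. Buffer or medium: pH 6.0 Bis-Tris with DTT and Tween 20. Also added: fluorogenic phosphatase substrate OMFP at 25 µM final. Dosing: 20 µM, 1% DMSO. Timing: 20 min reaction, room temperature, in the dark. Measured by: fluorescence intensity, excitation 480 nm, emission 540 nm. Evaluation: normalized % inhibition.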
LMPTP block: blocks human LMPTP phosphatase; recombinant LMPTP-A, OMFP fluorogenic substrate, fluorescence intensity; P24666; inhibition, % at 20 µM; 360,000 compounds, 0.22% hits;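 active means compounds that cut the enzyme signal by at least half of the control window in the single-dose screen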;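 further: plate controls were DMSO wells with enzyme plus substrate for no effect and substrate without enzyme for full effect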
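Buffer or medium: Bis-Tris pH 6.0, DTT, detergent; Assay system: LMPTP-A enzyme; Quantity: 0.625 nM enzyme; Detection: endpoint fluorescence intensity; Times: 50 min dark incubation at room temperature; Controls: substrate-only low control, DMSO enzyme-plus-substrate high control; Doses: single 20 µM dose; Read-out: percent inhibition versus substrate-only and uninhibited controls; Reagent: 400 µM OMFP.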
Scp1 inh: inhibitors of human Scp-1 phosphatase; 340,000 compounds, 0.88% hits; inhibition, % at 20 µM; Q9GZU7; Recombinant Scp1, phosphopeptide, malachite green phosphate absorbance;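 active means inhibition above about 50% at 20 µM, limit read from the data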;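 further: plate controls were DMSO wells with enzyme for no effect and wells lacking enzyme for full effect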
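Test system: SCP-1 phosphatase catalytic domain, residues 76-261; measured by: colorimetric phosphate reagent with accelerator and stabiliser, absorbance at 630 nm; timing: enzyme reaction 45 min at room temperature, colour 5 min, stabilisation 30 min; also added: Phosphorylated 17-residue peptide substrate; compound dosing: one concentration, 20 µM, with 1.0% DMSO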
CSN deneddyl inh: CSN deneddylation inhibition; AID 651999; Q92905; inhibition, % at 12.5 µM; 360,000 compounds, 0.38% hits; Purified CSN, SCF-Nedd8-OG deneddylation, fluorescence polarization;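 active means pattern-corrected inhibition above about 35%, with an unprinted fluorescence ratio check between 0.5 and 1.5, limit read from the data, passing the limit was not always enough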;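 further: 0% = enzyme with substrate and 100% = substrate without enzyme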
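Test system: purified human Csn5 enzyme expressed in HEK293T cells. Amount: 0.24 nM enzyme. Reagent: SCFSkp2-Nedd8OG substrate at 10 nM final. Schedule: 90 min incubation of compound, enzyme and substrate at room temperature. Detection: fluorescence polarization. Read-out: % inhibition of substrate cleavage by Csn5.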
SUMO1 PPI mod: SUMO1-SIM interaction modulation; P63165; SUMO1 binding to a labelled peptide, TR-FRET, 1 h; inhibition, % at 20 µM; 360,000 compounds, 0.33% hits; in the data active means inhibition above about 37%
An asterisk follows results filed as active. Hits are enriched below; roughly 1.9% of the tested compounds scored in any of these assays.

`COc1cc(C(CC(=O)N2CCCC2)c2c(OC)cc(OC)c3c(-c4ccccc4)cc(=O)oc23)cc(OC)c1OC` (stereo not drawn) gave DNMT1 block 31.2, STEP block 1.6, LMPTP block 2.9, Scp1 inh 28.9, CSN deneddyl inh 22.2 and SUMO1 PPI mod -12.6.
For CCCC1=NN2C(=N)/C(=C\c3ccc(OCCOc4ccc(NC(C)=O)cc4)c(OC)c3)C(=O)N=C2S1 the results were DNMT1 block -2.3, STEP block 1.5, LMPTP block 0.1, Scp1 inh -12.3, CSN deneddyl inh 24.5 and SUMO1 PPI mod 22.0.
`C#CCOc1nc(Nc2cccc([N+](=O)[O-])c2)nc(OCC#C)n1` gave DNMT1 block 0.4, STEP block -2.1, LMPTP block 0.7, Scp1 inh -4.7, CSN deneddyl inh 1.4 and SUMO1 PPI mod 46.1*.
Screening COc1ccc(N=Cc2c(O)ccc3ccccc23)cc1 returned DNMT1 block -7.7, STEP block 1.6, LMPTP block 2.2, Scp1 inh -6.0, CSN deneddyl inh 50.7* and SUMO1 PPI mod -18.1.
Screening O=C(Nc1nc2ccsc2c(=O)s1)c1ccco1 returned DNMT1 block 44.1, STEP block 7.7, LMPTP block -0.1, Scp1 inh 53.9*, CSN deneddyl inh 1.1 and SUMO1 PPI mod 39.2*.
`Cc1n[nH]c(C)c1CCc1nc2c3ccccc3nc(SCC(N)=O)n2n1` gave DNMT1 block -0.8, STEP block 0.7, LMPTP block -1.4, Scp1 inh 0.3, CSN deneddyl inh 4.3 and SUMO1 PPI mod 4.7.
`O=c1cc(-c2ccc(O)c(O)c2)oc2c1ccc1ccccc12` gave DNMT1 block 0.6, STEP block 4.3, LMPTP block 15.2, Scp1 inh 1.5, CSN deneddyl inh 9.4 and SUMO1 PPI mod 75.2*.
Screening Cc1cccc(NC(=S)N(CCCN2CCOCC2)C(C)c2cc3ccccc3o2)c1 (stereo not drawn) returned DNMT1 block 0.0, STEP block 6.7, LMPTP block -1.9, Scp1 inh -2.7, CSN deneddyl inh 4.6 and SUMO1 PPI mod 1.2.
Screening COc1ccc(Br)cc1C1CC(=O)N2CN(C)CSC2=C1C#N (stereo not drawn) returned DNMT1 block -10.4, STEP block 18.0, LMPTP block 10.1, Scp1 inh -4.8, CSN deneddyl inh -2.7 and SUMO1 PPI mod 12.3.
Screening O=C(NCc1ccco1)c1ccc(CS(=O)(=O)c2cccc(C(F)(F)F)c2)o1 returned DNMT1 block -1.1, STEP block 2.2, LMPTP block -0.9, Scp1 inh -10.8, CSN deneddyl inh -1.6 and SUMO1 PPI mod 55.0*.
`CC1(C)C2CC[C@]3(C)[C@H](C(=O)C=C4[C@@H]5C[C@@](C)(C(=O)O)CC[C@]5(C)CC[C@]43C)[C@@]2(C)CC[C@@H]1O[C@H]1O[C@H](C(=O)O)[C@@H](O)[C@H](O)[C@H]1O[C@@H]1O[C@H](C(=O)O)[C@@H](O)[C@H](O)[C@H]1O` (stereo partly drawn) gave DNMT1 block 1.4, STEP block -1.8, LMPTP block -2.0, CSN deneddyl inh 6.9 and SUMO1 PPI mod 40.9*.
`C#CCOCCOCCOCCNc1nc(N2CCN(C(=O)CCCCCCCCCCNC(=O)[C@H](CCCCN)n3cc(C[C@@H](C)CC)nn3)CC2)nc(N2CCN(C(=O)CCCCCCCCCCNC(=O)[C@H](CCCN=C(N)N)n3cc(C[C@@H](C)CC)nn3)CC2)n1` gave DNMT1 block -227.3, STEP block 29.2, LMPTP block 13.9, Scp1 inh 58.2*, CSN deneddyl inh 137.1* and SUMO1 PPI mod 72.1*.
Screening O=C(NC1CCCCC1)N1CCN(CCc2ccccc2)CC1 returned DNMT1 block -0.2, STEP block -2.9, LMPTP block 0.1, Scp1 inh -2.7, CSN deneddyl inh 0.6 and SUMO1 PPI mod -0.4.
O=C(O)CCNc1ccc(NCCC(=O)O)c2c1C(=O)c1ccccc1C2=O was read as DNMT1 block 96.5*, STEP block 95.7*, LMPTP block 72.0*, Scp1 inh 86.2*, CSN deneddyl inh -22.4 and SUMO1 PPI mod 60.3*.
`COc1ccc(CCC(=O)OCC(=O)NCc2ccc(OC)c(OC)c2)cc1OC` gave DNMT1 block -0.3, STEP block -1.2, LMPTP block -0.5, Scp1 inh -5.2, CSN deneddyl inh -0.8 and SUMO1 PPI mod -1.6.
Screening Cc1cccc(C)c1NC(=O)CSc1nnc(-c2ccco2)c(-c2ccco2)n1 returned DNMT1 block 115.7*, STEP block 39.3*, LMPTP block 56.8*, Scp1 inh 77.0*, CSN deneddyl inh 58.9 and SUMO1 PPI mod 50.7*.
Screening CCC(CO)Oc1cc(NC(=O)c2ccccc2F)c2ncn(C(C)C)c2c1 (stereo not drawn) returned DNMT1 block -30.1, STEP block 1.8, LMPTP block -2.3, Scp1 inh 4.0, CSN deneddyl inh 4.5 and SUMO1 PPI mod 92.0*.
Screening CCOC(=O)/C(=C\c1cccc(O)c1)c1nc2sc(C)c(C)c2c(=O)[nH]1 returned DNMT1 block -7.7, STEP block 84.6*, LMPTP block 6.5, Scp1 inh 3.8, CSN deneddyl inh -0.9 and SUMO1 PPI mod -0.9.
For CCOC(=O)[C@]12CCCC=C1N(Cc1ccccc1)C(=O)[C@H](CC(=O)N1CCC(c3ccccc3)CC1)C2 the results were LMPTP block 4.3, CSN deneddyl inh 4.2 and SUMO1 PPI mod 2.3.
`Cc1ccc(N(C)S(=O)(=O)c2nnc(NC(=O)c3ccco3)s2)cc1` gave DNMT1 block 4.9, STEP block -1.1, LMPTP block -0.9, Scp1 inh -1.7, CSN deneddyl inh -1.0 and SUMO1 PPI mod -0.1.
`CCn1c(CSc2nc3ccccc3s2)nnc1SCC(=O)c1ccc(Cl)cc1` gave DNMT1 block -1.9, STEP block -0.1, LMPTP block 3.0, Scp1 inh 3.8, CSN deneddyl inh -6.1 and SUMO1 PPI mod -1.3.
`C=CCNC(=O)c1onc(CSc2ccccn2)c1C(=O)NCC=C` gave DNMT1 block -0.1, STEP block 0.6, LMPTP block 0.1, Scp1 inh -0.5, CSN deneddyl inh 0.6 and SUMO1 PPI mod -3.8.
Screening CCOC(=O)C1=C(C)N(CCCCCC(=O)O)C(=O)NC1c1cccc([N+](=O)[O-])c1 (stereo not drawn) returned DNMT1 block 92.2*, STEP block 1.4, LMPTP block -1.0, Scp1 inh -5.9, CSN deneddyl inh 2.7 and SUMO1 PPI mod -3.8.
O=C(Nc1ccc(-c2nc3c(ccc4ccccc43)o2)cc1)c1ccco1 was read as DNMT1 block -15.4, STEP block -7.4, LMPTP block 0.8, Scp1 inh -3.8, CSN deneddyl inh 0.9 and SUMO1 PPI mod 3.1.
For CC(C)(C)n1nnnc1C(C1CC1)N1CCN(C/C=C/c2ccccc2)CC1 (stereo not drawn) the results were DNMT1 block 0.2, STEP block 3.3, LMPTP block -2.6, CSN deneddyl inh 51.2* and SUMO1 PPI mod 0.4.
COc1ccc(-c2oc3c(c2C(=O)OCCO)C(OCCO)CCC3)cc1 (stereo not drawn) was read as LMPTP block -1.0, CSN deneddyl inh -9.8 and SUMO1 PPI mod -3.2.
